# Measured values reported in ChEMBL document CHEMBL4266010, “Synthesis, Biological Evaluation of Fluorescent 23-Hydroxybetulinic Acid Probes, and Their Cellular Localization Studies” (ACS Med Chem Lett, 2018).
# pIC50: −log10 of the molar value. The source made the active and inactive calls. The calls are words filed in the database; no cut-off is given here.
# Experiments:
# B16-F10 [1] = test: Antiproliferative activity against mouse B16F10 cells after 72 hrs by MTT assay; format: functional, cell-based; conditions: B16-F10, 72 h
# Outline: (§1)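 MTT assay on B16F10 mouse skin melanoma, MCF-7 human breast cancer and Helf human embryonic lung fibroblast cells. Doxorubicin served as reference. Values are mean ± SD of three independent experiments.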
# MCF7 = test: Antiproliferative activity against human MCF7 cells after 72 hrs by MTT assay; format: functional, cell-based; conditions: MCF7, 72 h; outline: as §1
# [2] = Antiproliferative activity against HELF after 72 hrs by MTT assay; set-up: species or system Homo sapiens; outline: as §1
# B16-F10 [3] = test: Induction of apoptosis in mouse B16F10 cells assessed as increase in caspase-3 protein expression at 1.5 to 6 uM after 48 hrs by Western blot analysis; format: functional, cell-based
# Outline: (§2)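 B16F10 cells treated with parent acid (0, 7.5, 15, 30 μM) or probe (0, 1.5, 3.0, 6.0 μM). Bax, Bcl-2, cytochrome c, caspase 3 and caspase 9 detected by Western blot with GAPDH loading control. Band density normalized to GAPDH as relative expression. Values are mean ± SD of three independent experiments; P values for control vs treated.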
# B16-F10 [4] = test: Induction of mitochondrial membrane potential loss in mouse B16F10 cells at 1.5 to 6 uM after 48 hrs by JC-1 dye based flow cytometry; format: functional, cell-based
# Outline: (§3)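 B16F10 cells incubated 48 h with parent acid (0, 7.5, 15, 30 μM) or probe (0, 1.5, 3.0, 6.0 μM), then stained with JC-1. Percentage of cells with collapsed mitochondrial membrane potential determined by flow cytometry.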
# [5] = Drug uptake in mouse B16F10 cell lysosomes at 4 uM after 1 hr by LysoTracker staining based confocal laser scanning microscopic method; format: ADME, subcellular, Lysosome; conditions: b16-f10, 1 h
# Outline: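 Live B16F10 cells co-stained with the coumarin probe at 4 μM and LysoTracker Red, with DAPI nuclear counterstain. Imaged by confocal microscopy, probe visualized as green and lysosomes as red.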
# B16-F10 [6] = test: Induction of apoptosis in mouse B16F10 cells assessed as decrease in Bcl2 protein expression at 1.5 to 6 uM after 48 hrs by Western blot analysis; format: functional, cell-based; outline: as §2
# [7] = Drug uptake in mouse B16F10 cell mitochondria at 4 uM after 1 hr by MitoTracker dye based confocal laser scanning microscopic method; format: ADME; conditions: b16-f10, 1 h
# Outline: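 Live B16F10 cells incubated 1 h with the coumarin probe at 4 μM together with MitoTracker. Imaged by confocal laser scanning microscopy with probe excitation at 415 nm (green) and MitoTracker […] at 579 nm (red). Colocalization read from overlay of the two channels.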
# [8] = Drug uptake in mouse B16F10 cells at 10 uM up to 240 mins mins by flow cytometry; format: ADME, cell-based; conditions: b16-f10, 4 h
# Outline: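 Live B16F10 cells incubated with 10 μM coumarin probe over a time course (0–120 min and beyond). Intracellular fluorescence intensity quantified by flow cytometry.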
# B16-F10 [9] = test: Induction of apoptosis in mouse B16F10 cells assessed as increase in cytochrome-c protein expression at 1.5 to 6 uM after 48 hrs by Western blot analysis; format: functional, cell-based; outline: as §2
# [10] = Drug uptake in mouse B16F10 cell nucleus at 4 uM after 1 hr by DAPI staining based confocal laser scanning microscopic method; format: ADME, subcellular; conditions: b16-f10, 1 h
# B16-F10 [11] = test: Induction of apoptosis in mouse B16F10 cells assessed as increase in caspase-9 protein expression at 1.5 to 6 uM after 48 hrs by Western blot analysis; format: functional, cell-based; outline: as §2
# [12] = Drug uptake in mouse B16F10 cells after 15 mins by fluorescence microscopic method; format: ADME, cell-based; conditions: b16-f10, 0.25 h
# Outline: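 Live B16F10 cells incubated with the coumarin-labelled probe (10 μM among several concentrations) over a time course. Intracellular fluorescence imaged by fluorescence microscopy. Probe excitation/emission maxima 415/475 nm.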
# B16-F10 [13] = test: Induction of apoptosis in mouse B16F10 cells assessed as increase in Bax protein expression at 1.5 to 6 uM after 48 hrs by Western blot analysis; format: functional, cell-based; outline: as §2
# B16-F10 [14] = test: Induction of apoptosis in mouse B16F10 cells assessed as increase in caspase-9 protein expression at 7.5 to 30 uM after 48 hrs by Western blot analysis; format: functional, cell-based; outline: as §2
# B16-F10 [15] = test: Induction of mitochondrial membrane potential loss in mouse B16F10 cells at 7.5 uM after 48 hrs by JC-1 dye based flow cytometry (reference value: 1.79%); format: functional; outline: as §3
# B16-F10 [16] = test: Induction of mitochondrial membrane potential loss in mouse B16F10 cells at 30 uM after 48 hrs by JC-1 dye based flow cytometry (reference value: 1.79%); format: functional; outline: as §3
# B16-F10 [17] = test: Induction of apoptosis in mouse B16F10 cells assessed as decrease in Bcl2 protein expression at 7.5 to 30 uM after 48 hrs by Western blot analysis; format: functional, cell-based; outline: as §2
# B16-F10 [18] = test: Induction of mitochondrial membrane potential loss in mouse B16F10 cells at 15 uM after 48 hrs by JC-1 dye based flow cytometry (reference value: 1.79%); format: functional; outline: as §3
# B16-F10 [19] = test: Induction of apoptosis in mouse B16F10 cells assessed as increase in cytochrome-c protein expression at 7.5 to 30 uM after 48 hrs by Western blot analysis; format: functional, cell-based; outline: as §2
# B16-F10 [20] = test: Induction of apoptosis in mouse B16F10 cells assessed as increase in caspase-3 protein expression at 7.5 to 30 uM after 48 hrs by Western blot analysis; format: functional, cell-based; outline: as §2
# B16-F10 [21] = test: Induction of apoptosis in mouse B16F10 cells assessed as increase in Bax protein expression at 7.5 to 30 uM after 48 hrs by Western blot analysis; format: functional, cell-based; outline: as §2
# [22] = Drug uptake in mouse B16F10 cells up to 50 uM after 1 hr by fluorescence microscopic method; format: ADME, cell-based; conditions: b16-f10, 1 h
# Outline: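 Live B16F10 cells stained 1 h with the unconjugated coumarin dye at up to 50 μM as control. Intracellular fluorescence examined by microscopy.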
SMILES,pIC50 (B16-F10 [1]),pIC50 (MCF7),pIC50 [2],other results
COc1cccc2c1C(=O)c1c(O)c3c(c(O)c1C2=O)C[C@@](O)(C(=O)CO)C[C@@H]3O[C@H]1C[C@H](N)[C@H](O)[C@H](C)O1 [DOXORUBICIN],6.72,6.82,6.68,
C=C(C)[C@@H]1CC[C@]2(C(=O)O)CC[C@]3(C)[C@H](CC[C@@H]4[C@@]5(C)CC[C@H](O)[C@@](C)(CO)[C@@H]5CC[C@]43C)[C@@H]12,4.61,4.68,4.50,Activity (B16-F10 [14]): Active; Activity (B16-F10 [15]): 10.57%; Activity (B16-F10 [16]): 42.87%; Activity (B16-F10 [17]): Active; Activity (B16-F10 [18]): 22.85%; Activity (B16-F10 [19]): Active; Activity (B16-F10 [20]): Active; Activity (B16-F10 [21]): Active
C=C(C)[C@@H]1CC[C@]2(C(=O)O)CC[C@]3(C)[C@H](CC[C@@H]4[C@@]5(C)CC[C@H](O)[C@@](C)(COC(=O)CCC(=O)OCCOCCOC(=O)c6cc7ccc(N(CC)CC)cc7oc6=O)[C@@H]5CC[C@]43C)[C@@H]12,4.45,4.52,4.67,
C=C(C)[C@@H]1CC[C@]2(C(=O)O)CC[C@]3(C)[C@H](CC[C@@H]4[C@@]5(C)CC[C@H](O)[C@@](C)(COC(=O)CCCCCNC(=O)c6cc7ccc(N(CC)CC)cc7oc6=O)[C@@H]5CC[C@]43C)[C@@H]12,4.91,4.42,4.10,
C=C(C)[C@@H]1CC[C@]2(C(=O)O)CC[C@]3(C)[C@H](CC[C@@H]4[C@@]5(C)CC[C@H](O)[C@@](C)(COC(=O)CCC(=O)OCCOCCOCCOC(=O)c6cc7ccc(N(CC)CC)cc7oc6=O)[C@@H]5CC[C@]43C)[C@@H]12,4.52,4.62,4.71,
C=C(C)[C@@H]1CC[C@]2(C(=O)O)CC[C@]3(C)[C@H](CC[C@@H]4[C@@]5(C)CC[C@H](O)[C@@](C)(COC(=O)COCCOCCNC(=O)c6cc7ccc(N(CC)CC)cc7oc6=O)[C@@H]5CC[C@]43C)[C@@H]12,5.28,5.09,4.96,
CCN(CC)c1ccc2cc(C(=O)NCCNC(=O)CCC(=O)O)c(=O)oc2c1,< 4.00,,,Drug uptake [22]: Not Active
C=C(C)[C@@H]1CC[C@]2(C(=O)O)CC[C@]3(C)[C@H](CC[C@@H]4[C@@]5(C)CC[C@H](O)[C@@](C)(COC(=O)CCCNC(=O)c6cc7ccc(N(CC)CC)cc7oc6=O)[C@@H]5CC[C@]43C)[C@@H]12,4.95,4.74,4.56,

# The next lines start with results.
pIC50 (B16-F10 [1]),pIC50 (MCF7),SMILES,pIC50 [2],other results
4.94,4.70,C=C(C)[C@@H]1CC[C@]2(C(=O)O)CC[C@]3(C)[C@H](CC[C@@H]4[C@@]5(C)CC[C@H](O)[C@@](C)(COC(=O)CCC(=O)NCCOC(=O)c6cc7ccc(N(CC)CC)cc7oc6=O)[C@@H]5CC[C@]43C)[C@@H]12,4.62,
5.11,5.01,C=C(C)[C@@H]1CC[C@]2(C(=O)O)CC[C@]3(C)[C@H](CC[C@@H]4[C@@]5(C)CC[C@H](O)[C@@](C)(COC(=O)CCC(=O)NCCCCNC(=O)c6cc7ccc(N(CC)CC)cc7oc6=O)[C@@H]5CC[C@]43C)[C@@H]12,4.75,
5.39,5.20,C=C(C)[C@@H]1CC[C@]2(C(=O)O)CC[C@]3(C)[C@H](CC[C@@H]4[C@@]5(C)CC[C@H](O)[C@@](C)(COC(=O)CCC(=O)NCCNC(=O)c6cc7ccc(N(CC)CC)cc7oc6=O)[C@@H]5CC[C@]43C)[C@@H]12,4.93,Activity (B16-F10 [3]): Active; Activity (B16-F10 [4]): Active; Drug uptake [5]: Not Active; Activity (B16-F10 [6]): Active; Drug uptake [7]: Active; Drug uptake [8]: Active; Activity (B16-F10 [9]): Active; Drug uptake [10]: Not Active; Activity (B16-F10 [11]): Active; Drug uptake [12]: Dose-dependent effect; Activity (B16-F10 [13]): Active
4.93,4.71,C=C(C)[C@@H]1CC[C@]2(C(=O)O)CC[C@]3(C)[C@H](CC[C@@H]4[C@@]5(C)CC[C@H](O)[C@@](C)(COC(=O)CCC(=O)OCCOC(=O)c6cc7ccc(N(CC)CC)cc7oc6=O)[C@@H]5CC[C@]43C)[C@@H]12,4.62,
4.98,4.74,C=C(C)[C@@H]1CC[C@]2(C(=O)O)CC[C@]3(C)[C@H](CC[C@@H]4[C@@]5(C)CC[C@H](O)[C@@](C)(COC(=O)CCC(=O)OCCNC(=O)c6cc7ccc(N(CC)CC)cc7oc6=O)[C@@H]5CC[C@]43C)[C@@H]12,4.60,
